According to ChEMBL document CHEMBL4368930, “Synthesis and anti-HSV activity of tricyclic penciclovir and hydroxybutylguanine derivatives” (Bioorg Med Chem, 2019):

Assays:
Human betaherpesvirus 5 [1] = assay: Antiviral activity against Human cytomegalovirus AD169 assessed as reduction in virus-induced cytopathogenicity by microscopic analysis; assay type: functional, organism-based; conditions: Human betaherpesvirus 5, strain AD169
TERT-RPE1 = assay: Cytostatic activity against human hTERT-RPE1 cells; assay type: ADME, cell-based; conditions: RPE-1
Summary of the method: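 Cell proliferation was measured against the number of cells in untreated controls.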

K562 = assay: Cytostatic activity against human K562 cells; assay type: ADME, cell-based
Human alphaherpesvirus 1 [2] = assay: Antiviral activity against herpes simplex virus 1 KOS infected in HEL cells assessed as reduction in virus-induced cytopathogenicity by microscopic analysis; assay type: functional, organism-based; conditions: Human alphaherpesvirus 1, strain KOS
NCI-H460 = assay: Cytostatic activity against human NCI-H460 cells; assay type: ADME, cell-based
CAPAN-1 = assay: Cytostatic activity against human Capan1 cells; assay type: ADME, cell-based
Z-138 = assay: Cytostatic activity against human Z138 cells; assay type: ADME, cell-based
[3] = Cytostatic activity against human HAP1 cells; assay type: ADME, cell-based
HL-60 = assay: Cytostatic activity against human HL60 cells; assay type: ADME, cell-based
Human alphaherpesvirus 3 [4] = assay: Antiviral activity against thymidine kinase deficient Varicella-zoster virus 07-1 infected in HEL cells assessed as reduction in virus plaque formation; assay type: functional, organism-based; conditions: Human alphaherpesvirus 3, 07-1, HEL
[5] = Cytotoxicity against HEL cells assessed as effect on cell morphology at 0.32 to 200 uM by microscopic analysis; assay type: cell-based; conditions: human
[6] = Cytostatic activity against human DND41 cells; assay type: ADME, cell-based
Human betaherpesvirus 5 [7] = assay: Antiviral activity against Human cytomegalovirus Davis assessed as reduction in virus-induced cytopathogenicity by microscopic analysis; assay type: functional, organism-based; conditions: Human betaherpesvirus 5, Davis
Human alphaherpesvirus 1 [8] = assay: Antiviral activity against thymidine kinase deficient and aciclovir resistant herpes simplex virus 1 KOS infected in HEL cells assessed as reduction in virus-induced cytopathogenicity by microscopic analysis; assay type: functional, organism-based; conditions: Human alphaherpesvirus 1, strain KOS
Human alphaherpesvirus 2 = assay: Antiviral activity against herpes simplex virus 2 G infected in HEL cells assessed as reduction in virus-induced cytopathogenicity by microscopic analysis; assay type: functional, organism-based; conditions: Human alphaherpesvirus 2, G
Summary of the method: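 Confluent cell monolayers were inoculated with 100 CCID50 of virus or 20 PFU. After a 1–2 h adsorption, residual virus was removed and cultures were incubated with the test compounds at 200, 40, 8, 1.6 and 0.32 μM. Cytopathicity was scored once it was complete in untreated infected controls.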

Human alphaherpesvirus 3 [9] = assay: Antiviral activity against Varicella-zoster virus Oka harboring thymidine kinase infected in HEL cells assessed as reduction in virus plaque formation; assay type: functional, organism-based; conditions: Human alphaherpesvirus 3, Oka

| Compound | EC50 (Human betaherpesvirus 5 [1]) [µM] | IC50 (TERT-RPE1) [µM] | IC50 (K562) [µM] | EC50 (Human alphaherpesvirus 1 [2]) [µM] | IC50 (NCI-H460) [µM] | IC50 (CAPAN-1) [µM] | IC50 (Z-138) [µM] | IC50 [3] [µM] | IC50 (HL-60) [µM] | EC50 (Human alphaherpesvirus 3 [4]) [µM] | MCC at up to 200 µM [5] [µM] | IC50 [6] [µM] | EC50 (Human betaherpesvirus 5 [7]) [µM] | EC50 (Human alphaherpesvirus 1 [8]) [µM] | EC50 (Human alphaherpesvirus 2) [µM] | EC50 (Human alphaherpesvirus 3 [9]) [µM] |
| --- | --- | --- | --- | --- | --- | --- | --- | --- | --- | --- | --- | --- | --- | --- | --- | --- |
| Nc1nc2c(ncn2CCCCO)c(=O)[nH]1 | > 100 | > 100 | > 100 | 1.5 | > 100 | 72.7 | > 100 | > 100 | > 100 | > 100 | > 100 | > 100 | > 100 | 10 | 2.1 | 76.5 |
| O=c1c2ncn(CCC(CO)CO)c2nc2[nH]c(-c3ccc(Oc4ccccc4)cc3)cn12 | > 100 | 16.9 | > 100 | > 100 | 47.2 | 46.4 | > 100 | 44 | 63.3 | > 100 | > 100 | 90.4 | > 100 | > 100 | > 100 | 62.8 |
| Nc1nc2c(ncn2CCC(CO)CO)c(=O)[nH]1 [PENCICLOVIR] | > 100 | > 100 | > 100 | 0.8 | > 100 | 93 | > 100 | > 100 | > 100 | 33.4 | > 100 | > 100 | > 100 | 0.2 | 0.2 | 3.5 |
